The target of test [1] is T1, Protein cereblon/E3 ubiquitin-protein ligase ZFP91 (Homo sapiens, UniProt Q96SW2+Q96JP5). Nature of the test: Protac activity at CRBN/ZFP91 in human BxPC-3 cells assessed as induction of ZF91 degradation incubated for 24 hrs by western blot analysis. Format: cell-based. The method in brief:
(§1)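 BxPC-3 cells treated for 4, 16 or 24 h across a concentration series. ZFP91 immunoblotted against GAPDH; bands quantified by densitometry, DC50 calculated from dose-response curves of the densitometry.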
Target sequence in this assay (Q96SW2 whole entry): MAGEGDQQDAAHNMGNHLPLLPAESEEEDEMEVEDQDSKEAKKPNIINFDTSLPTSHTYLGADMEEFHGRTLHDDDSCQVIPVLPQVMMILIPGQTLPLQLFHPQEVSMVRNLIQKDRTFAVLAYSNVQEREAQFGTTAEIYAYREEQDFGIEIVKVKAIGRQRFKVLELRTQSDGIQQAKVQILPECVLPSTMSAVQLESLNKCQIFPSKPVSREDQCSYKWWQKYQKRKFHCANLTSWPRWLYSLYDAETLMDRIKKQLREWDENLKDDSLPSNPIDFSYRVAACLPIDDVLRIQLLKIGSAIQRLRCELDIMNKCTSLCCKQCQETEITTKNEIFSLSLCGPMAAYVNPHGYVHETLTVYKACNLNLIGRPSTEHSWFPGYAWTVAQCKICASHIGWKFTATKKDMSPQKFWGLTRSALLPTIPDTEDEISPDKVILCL
Target sequence in this assay (Q96JP5 whole entry): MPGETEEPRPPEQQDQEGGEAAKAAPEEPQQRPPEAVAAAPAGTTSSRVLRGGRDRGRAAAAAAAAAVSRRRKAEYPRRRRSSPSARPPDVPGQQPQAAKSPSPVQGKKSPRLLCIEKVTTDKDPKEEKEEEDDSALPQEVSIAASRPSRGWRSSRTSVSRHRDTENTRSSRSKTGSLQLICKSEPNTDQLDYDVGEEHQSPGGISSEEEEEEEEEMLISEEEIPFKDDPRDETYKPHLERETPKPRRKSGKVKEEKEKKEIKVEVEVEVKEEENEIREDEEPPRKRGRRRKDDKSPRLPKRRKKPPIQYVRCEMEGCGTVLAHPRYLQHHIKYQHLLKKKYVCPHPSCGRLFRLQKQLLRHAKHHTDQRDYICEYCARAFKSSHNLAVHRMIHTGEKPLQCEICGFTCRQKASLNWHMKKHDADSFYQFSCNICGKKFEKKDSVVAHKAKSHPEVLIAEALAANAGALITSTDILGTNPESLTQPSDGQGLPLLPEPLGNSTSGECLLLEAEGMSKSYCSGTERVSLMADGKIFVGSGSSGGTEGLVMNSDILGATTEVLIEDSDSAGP
A general note: Immunoblotting shows a protein as a band on a membrane.

In the next test the test system is MIA PaCa-2. Nature of the test: Effect on NQO1 expression in human MIA PaCa-2 cells at […] to 1 uM incubated for 16 hrs by western blot analysis. To be noted: dose 0.5-1 µM. The test is classed as functional, cell-based. The gist of the method: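 Cells were seeded in 6-well plates (BxPC-3 500 × 10^3, MIA PaCa-2 200 × 10^3 cells/well) and exposed to compound for 16 h. Lysis was at 4 °C by sonication in Tris/NaCl/Triton/SDS buffer, pH 7.4, with protease and phosphatase inhibitors. Lysates were run on SDS-PAGE, transferred to PVDF and probed for STAT3, pSTAT3 and NQO1 with GAPDH as loading control. Immunoblots were imaged on an Odyssey system.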

For test [2], the target named is T2, Protein cereblon/Signal transducer and activator of transcription 3 (Homo sapiens, UniProt P40763+Q96SW2). Nature of the test: Protac activity at CRBN/STAT3 in human BxPC-3 cells assessed as decrease in STAT3 expression level at 2 to 6 uM incubated for 12 hrs in presence of proteasome inhibitor MG132 by western blot analysis. Format: cell-based. The settings on record: dose 2-6 µM. The method in brief:
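Immunoblot of BxPC-3 cells given a 2 h pretreatment with MG132 at 10 μM, then test agent for 12 h. Cell lysis, BCA assay, SDS-PAGE/PVDF, probed for STAT3, pSTAT3 and NQO1 with GAPDH as reference.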

Test [3] has as its target T2, Protein cereblon/Signal transducer and activator of transcription 3. The experiment in a line: Protac activity at CRBN/STAT3 in human BxPC-3 cells assessed as increase in inhibition of STAT3 protein levels at 2 to 3 uM incubated for 16 hrs in presence of protein synthesis inhibitor cycloheximide by western blot analysis. The test is classed as cell-based. The settings on record: dose 2-3 µM. The method in brief:
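BxPC-3 cells pretreated 1 h with cycloheximide, then test agent for 16 h. Lysates immunoblotted for STAT3 and NQO1 against GAPDH, fluorescent imaging.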

Test [4] concerns the target T1, Protein cereblon/E3 ubiquitin-protein ligase ZFP91. Nature of the test: Protac activity at CRBN/ZFP91 in human BxPC-3 cells assessed as induction of ZF91 degradation incubated for 4 hrs by western blot analysis. The test is classed as cell-based. The method in brief:
as §1
Target sequence in this assay (Q96JP5 2-570 partner limits assumed): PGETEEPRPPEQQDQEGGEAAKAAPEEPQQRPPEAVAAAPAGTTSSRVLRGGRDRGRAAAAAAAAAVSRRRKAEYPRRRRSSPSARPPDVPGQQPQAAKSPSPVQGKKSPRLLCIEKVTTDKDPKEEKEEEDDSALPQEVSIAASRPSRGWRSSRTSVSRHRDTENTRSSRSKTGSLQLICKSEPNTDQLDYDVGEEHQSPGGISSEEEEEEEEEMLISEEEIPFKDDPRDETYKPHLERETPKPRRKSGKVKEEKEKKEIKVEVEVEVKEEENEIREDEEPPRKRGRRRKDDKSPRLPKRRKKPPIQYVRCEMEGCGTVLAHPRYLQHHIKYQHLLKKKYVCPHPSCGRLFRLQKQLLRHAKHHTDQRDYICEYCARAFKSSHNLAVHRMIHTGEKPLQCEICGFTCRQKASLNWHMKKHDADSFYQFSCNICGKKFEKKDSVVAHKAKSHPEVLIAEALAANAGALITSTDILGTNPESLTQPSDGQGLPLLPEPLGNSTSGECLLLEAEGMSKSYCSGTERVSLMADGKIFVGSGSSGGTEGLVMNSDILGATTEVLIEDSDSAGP
Target sequence in this assay (Q96SW2 whole entry): as the sequence (Q96SW2 whole entry) above

Test [5] shares this target. The experiment in a line: Protac activity at CRBN/ZFP91 in human MIA PaCa-2 cells assessed as ZF91 protein degradation at 0.1 to 0.5 uM incubated for 16 hrs in presence of proteasome inhibitor carfilzomib by western blot analysis. To be noted: dose 0.1-0.5 µM. Format: cell-based.
Target sequence in this assay (Q96JP5 2-570 partner limits assumed): as the sequence (Q96JP5 2-570 partner limits assumed) above
Target sequence in this assay (Q96SW2 whole entry): as the sequence (Q96SW2 whole entry) above
For test [6], the target named is Protein cereblon/Serine/threonine-protein kinase PLK1 (Homo sapiens) (UniProt P53350+Q96SW2). The experiment in a line: Protac activity at CRBN/PLK1 in human BxPC-3 cells assessed as PKL1 degradation incubated for 16 hrs by proteomic analysis. The test is classed as cell-based. The method in brief: (§2)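 TMT 10plex proteomics. […] Samples (75 μg) were reduced with DTT, alkylated with 2-chloroacetamide, acetone-precipitated, trypsin-digested overnight at 37 °C and TMT-labeled for LC-MS/MS relative quantitation.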

The target in test [7] is Protein cereblon/Endothelial differentiation-related factor 1 (Homo sapiens) (UniProt Q96SW2+O60869). Nature of the test: Protac activity at CRBN/EDF1 in human BxPC-3 cells assessed as EDF1 degradation incubated for 16 hrs by proteomic analysis. The test is classed as cell-based. The method in brief:
as §2

Test [8] deals with Protein cereblon/SOSS complex subunit B1 (Homo sapiens) (UniProt Q96SW2+Q9BQ15). Nature of the test: Protac activity at CRBN/NABP2 in human BxPC-3 cells assessed as NABP2 degradation incubated for 16 hrs by proteomic analysis. The test is classed as cell-based. The method in brief:
as §2

Test [9] has as its target Protein cereblon/Protein FAM3C (Homo sapiens) (UniProt Q96SW2+Q92520). The experiment in a line: Protac activity at CRBN/FAM3C in human BxPC-3 cells assessed as FAM3C degradation incubated for 16 hrs by proteomic analysis. Format: cell-based. The method in brief:
as §2

Test [10] has as its target Protein cereblon/Protein PRRC2B (Homo sapiens) (UniProt Q96SW2+Q5JSZ5). Nature of the test: Protac activity at CRBN/PRRC2B in human BxPC-3 cells assessed as PRRC2B degradation incubated for 16 hrs by proteomic analysis. The test is classed as cell-based. The gist of the method:
as §2

The target in test [11] is T1, Protein cereblon/E3 ubiquitin-protein ligase ZFP91. The experiment in a line: Protac activity at CRBN/ZFP91 in human BxPC-3 cells assessed as ZFP91 degradation incubated for 16 hrs by proteomic analysis. Format: cell-based. The gist of the method: (§3)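 BxPC-3 cells exposed 16 h in triplicate (control, PROTAC) or duplicate (other arms); lysed in RIPA at 4 °C, 75 μg protein per sample. Reduced with DTT (1 h, 55 °C), alkylated with 2-chloroacetamide, acetone-precipitated, trypsin-digested overnight at 37 °C, TMT 10plex labelled, relative quantitation by LC-tandem MS.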
Target sequence in this assay (Q96JP5 2-570 partner limits assumed): as the sequence (Q96JP5 2-570 partner limits assumed) above
Target sequence in this assay (Q96SW2 whole entry): as the sequence (Q96SW2 whole entry) above

Test [12] deals with Protein cereblon/Ubiquitin carboxyl-terminal hydrolase 8 (Homo sapiens) (UniProt P40818+Q96SW2). Nature of the test: Protac activity at CRBN/USP8 in human BxPC-3 cells assessed as USP8 degradation incubated for 16 hrs by proteomic analysis. The test is classed as cell-based. The method in brief: as §3
Test [13] in a line: Upregulation of AP-1 protein levels in human BxPC-3 cells incubated for 16 hrs by proteomic analysis. Format: functional. The gist of the method: as §3
A short description of test [14]: Upregulation of RhoB protein levels in human BxPC-3 cells incubated for 16 hrs by proteomic analysis. Format: functional. The gist of the method:
as §3

The nature of test [15]: Upregulation of ABCB6 protein levels in human BxPC-3 cells incubated for 16 hrs by proteomic analysis. Format: functional. The method in brief:
as §3

A short description of test [16]: Upregulation of AKR1C2 protein levels in human BxPC-3 cells incubated for 16 hrs by proteomic analysis. The test is classed as functional. The gist of the method:
as §3

Activity calls are given as the source filed them. The rule behind the calls is not given here.

Usually DC50 stands for the concentration giving 50% degradation.

T2 sequence (P40763 2-770 limits assumed): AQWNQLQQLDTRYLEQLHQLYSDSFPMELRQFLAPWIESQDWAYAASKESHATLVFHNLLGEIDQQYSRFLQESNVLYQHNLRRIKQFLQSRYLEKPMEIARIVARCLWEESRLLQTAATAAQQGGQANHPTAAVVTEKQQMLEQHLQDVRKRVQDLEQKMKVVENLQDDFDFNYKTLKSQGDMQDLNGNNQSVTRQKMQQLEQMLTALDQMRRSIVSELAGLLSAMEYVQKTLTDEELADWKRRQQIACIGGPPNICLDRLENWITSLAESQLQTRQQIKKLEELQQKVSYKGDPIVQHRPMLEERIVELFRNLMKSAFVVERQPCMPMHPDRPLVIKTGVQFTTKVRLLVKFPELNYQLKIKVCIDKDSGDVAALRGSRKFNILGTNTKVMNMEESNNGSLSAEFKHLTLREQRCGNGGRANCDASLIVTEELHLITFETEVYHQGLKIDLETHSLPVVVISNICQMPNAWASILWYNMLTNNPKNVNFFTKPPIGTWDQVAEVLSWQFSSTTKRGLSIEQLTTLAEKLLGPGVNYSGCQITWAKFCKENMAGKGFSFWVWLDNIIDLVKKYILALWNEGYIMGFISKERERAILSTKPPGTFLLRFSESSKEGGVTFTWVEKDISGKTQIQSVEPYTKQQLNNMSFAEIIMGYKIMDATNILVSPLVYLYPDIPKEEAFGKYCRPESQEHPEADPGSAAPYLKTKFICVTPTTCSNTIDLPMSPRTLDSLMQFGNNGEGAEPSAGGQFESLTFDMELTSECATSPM
T2 sequence (Q96SW2 whole entry partner): as the sequence (Q96SW2 whole entry) above
Chain of Protein cereblon/SOSS complex subunit B1 (Homo sapiens) (Q96SW2 whole entry, looked up): as the sequence (Q96SW2 whole entry) above
Chain of Protein cereblon/SOSS complex subunit B1 (Homo sapiens) (Q9BQ15 whole entry, looked up): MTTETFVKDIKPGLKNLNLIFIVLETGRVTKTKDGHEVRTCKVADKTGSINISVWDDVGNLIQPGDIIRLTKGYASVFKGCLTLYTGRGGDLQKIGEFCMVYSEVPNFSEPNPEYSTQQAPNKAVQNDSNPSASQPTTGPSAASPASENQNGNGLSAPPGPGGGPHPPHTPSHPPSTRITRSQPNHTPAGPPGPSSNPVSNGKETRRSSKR
Chain of Protein cereblon/Protein FAM3C (Homo sapiens) (Q92520 whole entry, looked up): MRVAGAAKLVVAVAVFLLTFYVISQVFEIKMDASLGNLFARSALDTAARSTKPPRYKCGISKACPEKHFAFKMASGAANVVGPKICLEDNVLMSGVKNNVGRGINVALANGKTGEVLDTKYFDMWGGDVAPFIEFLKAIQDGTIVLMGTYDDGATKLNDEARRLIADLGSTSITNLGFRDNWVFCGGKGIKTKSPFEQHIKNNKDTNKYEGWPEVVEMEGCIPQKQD
Chain of Protein cereblon/Protein FAM3C (Homo sapiens) (Q96SW2 whole entry, looked up): as the sequence (Q96SW2 whole entry) above

In the case of `O=C1CCC(N2C(=O)c3cccc(NCCCCCC4CCN(CCNC(=O)c5cc6c(o5)C(=O)c5ccccc5C6=O)CC4)c3C2=O)C(=O)N1` (configuration not stated), the 50% degradation concentration (DC50) in test [1] was 60 nM. For the same compound, the outcome (with MIA PaCa-2; in [4]; in test [5]) was inactive. For the same compound, the result in [2] and in test [3] was Active. For the same compound, the log2FC in test [6] is -1.25; in [7], -0.82; in test [8] it was -0.78; in test [9], -0.73; in test [10], -0.63; in [11] it was -0.62. For the same compound, the log2FC is -0.59 in [12]; 1.58 in test [13]; 0.73 in [14]; 0.68 in test [15]; 0.6 in test [16].

These data come from ChEMBL document CHEMBL4706672 (J Med Chem, 2021).
